Bioassay records as filed in PubChem BioAssay.
Most compounds without a hit are left out; they make up all but 0.61% or so of the library.
Xi reactivation = activators of inactive X chromosome reactivation, primary screen, imaging, XiGFP fibroblasts, GFP high-content imaging, set 2 | XiGFP mouse fibroblasts, % GFP-positive cells imaging, 3 d; cells co-treated with 5-aza-dC sensitizer; scaled so ellipticine positive control = 100% | activation, % at 7.58 µM | 0.055% of 360,000 active | AID 743238, 2013;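 active = mean normalized replicate activation at least 10% and every replicate at or above 10%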;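 note: 0% = median of on-plate neutral control wells and 100% = ellipticine 6 µM median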
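Assay system: SV40-immortalized XiGFP fibroblast cells, line 68-5-11; buffer or medium: DMEM plus 5-aza-dC sensitizer; compound: one concentration, pinned; timing: compounds 3 days, fix/stain 15 min at room temperature; benchmarks: positive control ellipticine, 6 µM final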
CFTR F508del cor = F508del CFTR correction, initial screen, CFBE line, single point; CFBE cells, YFP halide quenching; stimulated with forskolin plus potentiator P3; % fluorescence drop versus neutral controls; activity (quench increase), % at 7.58 µM; 0.36% of 350,000 active;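 active = mean added fluorescence quench of at least 8% versus neutral control, with both replicates also reaching 8%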;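 note: cells transiently co-express mutant CFTR-F508del with the halide-sensitive YFP; corrector assay measuring rescue of mutant channel to the surface after 24 h compound exposure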
E-selectin induc = E-selectin induction in HUVECs, primary screen, imaging, HUVEC, immunofluorescence imaging, single point | normalized: neutral wells 0, TNF-alpha wells 100 | activation, % at 7.58 µM | 0.37% of 260,000 active | AID 686992, 2013;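 active = mean E-selectin-positive cell signal at least 10% of the positive control, reached in at least 60% of replicates, without over 20% cell loss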
Target sequence (P16581 whole entry, looked up): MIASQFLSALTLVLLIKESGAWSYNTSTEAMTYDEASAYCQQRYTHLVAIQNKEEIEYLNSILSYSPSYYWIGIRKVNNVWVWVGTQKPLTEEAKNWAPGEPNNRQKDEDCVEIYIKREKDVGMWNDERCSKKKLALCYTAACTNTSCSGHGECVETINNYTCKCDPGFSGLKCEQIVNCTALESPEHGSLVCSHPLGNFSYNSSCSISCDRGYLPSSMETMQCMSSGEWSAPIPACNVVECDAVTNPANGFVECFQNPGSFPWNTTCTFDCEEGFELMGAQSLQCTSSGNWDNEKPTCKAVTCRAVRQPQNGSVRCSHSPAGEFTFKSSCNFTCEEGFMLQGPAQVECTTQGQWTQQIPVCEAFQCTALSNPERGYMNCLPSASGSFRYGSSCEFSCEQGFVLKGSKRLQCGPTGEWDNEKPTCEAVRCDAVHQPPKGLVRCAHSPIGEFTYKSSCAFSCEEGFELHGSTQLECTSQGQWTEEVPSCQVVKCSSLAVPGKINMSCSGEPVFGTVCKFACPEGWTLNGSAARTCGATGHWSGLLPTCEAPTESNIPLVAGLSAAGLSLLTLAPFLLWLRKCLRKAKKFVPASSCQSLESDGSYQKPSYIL
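material = human umbilical vein endothelial cells (HUVEC), E-selectin induction | quantity = 3,000 cells/well | medium = EGM-2 growth medium on 0.1% gelatin-coated wells | technique = immunofluorescence imaging | read-out basis = % PE-positive cells | control set = TNF-alpha positive control, DMSO neutral control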
Starred values were filed as active, the others as inactive; ? = inconclusive; · = not tested or not shown.

SMILES	Xi reactivation	CFTR F508del cor	E-selectin induc
C[C@H]1CCCCO[C@@H](CN(C)C(=O)Nc2ccc(C(F)(F)F)cc2)[C@@H](C)CN([C@@H](C)CO)C(=O)c2cc(NC(=O)Nc3ccc4c(c3)OCO4)ccc2O1	-0.1	8.1*	0.2
CCN1/C(=C2\SC(=S)N(Cc3ccccc3)C2=O)Sc2ccccc21	0.6	·	-2.1
C[C@H]1CN([C@@H](C)CO)C(=O)c2cccc(N(C)C)c2O[C@@H]1CN(C)S(=O)(=O)c1cccs1	0.4	3.5	0.0
O=C([C@@H]1[C@@H](CO)[C@@H]2Cn3c(ccc(/C=C/c4ccccc4)c3=O)[C@@H]2N1CC1CC1)N1CCCCC1	0.0	2.9	0.0
COc1cc(OC)cc(C(=O)c2c(C)c(C#N)c3ccccn23)c1	0.0	16.9*	·
COc1ccc(NC(=O)CCc2ccccc2)cc1S(=O)(=O)N1CCOCC1	0.1	0.3	2.2
C[C@@H]1CN([C@@H](C)CO)C(=O)Cc2cc(NC(=O)Cn3cnnn3)ccc2O[C@H]1CN(C)C(=O)Nc1ccc(F)cc1	-0.1	-1.0	86.0*
Cc1ccc(CN2C(=O)C(CC(C)C)Nc3ncnc(N4CCN(c5ccccn5)CC4)c32)cc1 (centres undefined)	0.1	-2.3	-0.1
CN(Cc1cnc2nc(N)nc(N)c2n1)c1ccc(C(=O)NC(CCC(=O)O)C(=O)O)c2ccccc12 (centres undefined)	0.0	11.5*	-0.1
C[C@@H]1CCCCO[C@H](CN(C)S(=O)(=O)c2ccc(Cl)cc2)[C@@H](C)CN([C@H](C)CO)C(=O)c2cc(NS(C)(=O)=O)ccc2O1	0.1	-2.7	0.1
O=C(C[C@@H]1C[C@@H]2c3cc(NC(=O)Nc4ccc(F)cc4)ccc3O[C@@H]2[C@H](CO)O1)NC1CCCC1	0.0	-1.6	0.0
Cc1ccccc1CNc1ncnc2cc(Cl)ccc12	0.1	1.5	50.7*
N#Cc1c(-c2ccc(F)cc2)c(-c2ccc(F)cc2)nn(CCO)c1=O	0.2	17.6*	8.3
CNC(=O)C[C@H]1CC[C@@H]2[C@H](COc3ccc(NC(=O)NC4CCCC4)cc3C(=O)N2C)O1	0.3	0.2	-0.1
CC(C)NC(=O)N(C)C[C@@H]1Oc2ccc(NC(=O)CCCN(C)C)cc2C(=O)N([C@@H](C)CO)C[C@@H]1C	0.1	2.6	-16.6
CCCN1C(=O)/C(=C\C=C2\N(CC)c3ccccc3C2(C)C)SC1=S	0.4	16.3*	2.9
COc1ccccc1C(=O)Nc1cc(C)on1	0.0	-7.7	·
C[C@H](NC(=O)C[C@@H]1CC[C@H]2[C@@H](COC[C@@H](O)CN2Cc2ccc(C(F)(F)F)cc2)O1)c1ccccc1	0.0	-1.3	-0.2
O=C(Nc1ccn(CCCNC2CCN(Cc3ccccc3)CC2)c(=O)n1)OCc1ccccc1	0.4	9.0*	-0.7
C[C@H]1CN([C@@H](C)CO)S(=O)(=O)c2ccc(C#Cc3ccccc3F)cc2O[C@H]1CN(C)C(=O)c1ccc2c(c1)OCO2	-0.4	9.6*	-0.2
COc1ccccc1NS(=O)(=O)c1ccc(C)c(C(=O)Nc2cc(C)on2)c1	0.1	8.8*	-0.4
C[C@@H]1CN([C@H](C)CO)C(=O)Cc2cc(NC(=O)c3ccncc3)ccc2O[C@H]1CN(C)S(C)(=O)=O	0.0	0.4	447.3*
CN(C)C(=O)c1cccc(-c2ccccc2[C@@H]2[C@H](C#N)N(C(=O)C3CCCC3)[C@H]2CO)c1	0.1	1.5	0.0
CC(C)[C@@H]1CC=CC[C@H](C)Oc2ccccc2C(=O)N(C)[C@@H](C)C(=O)N1 (mixture of isomers)	0.0	·	·
Cc1noc(C)c1S(=O)(=O)Nc1ccc2c(c1)CC(=O)N([C@H](C)CO)C[C@@H](C)[C@H](CN(C)C(=O)Nc1ccc(C(F)(F)F)cc1)O2	0.0	4.5	0.2
SMILES	Xi reactivation	CFTR F508del cor	E-selectin induc
CCc1sc(N2[C@H](C#N)[C@H](c3ccccc3-c3ccc(F)cc3)[C@@H]2CO)nc1C	0.1	-1.8	-0.1
CCCCC(=O)N/N=C/c1ccc(-c2ccc([N+](=O)[O-])cc2)o1	0.1	-0.5	·
CC(C)NC(=O)N(C)C[C@@H]1Oc2c(NC(=O)c3ccc(-c4nccs4)cc3)cccc2C(=O)N([C@@H](C)CO)C[C@@H]1C	-0.1	5.6	80.8*
C[C@@H]1CN([C@H](C)CO)C(=O)Cc2cc(NC(=O)NC3CCCCC3)ccc2O[C@H]1CN(C)C(=O)Nc1cccc2ccccc12	0.4	-0.9	-0.3
C[C@H]1CN([C@@H](C)CO)C(=O)c2cccc(NC(=O)c3ccc(-c4nccs4)cc3)c2O[C@@H]1CN(C)C(=O)NC1CCCCC1	-0.8	-1.2	-3.5
O=C(Nc1ccncc1)Nc1cccc(Cl)c1	0.0	-0.3	3.2
C[C@@H]1CCCCO[C@H](CN(C)C(=O)Nc2ccc(F)cc2)[C@@H](C)CN([C@H](C)CO)C(=O)c2cc(NC(=O)Nc3ccc(C(F)(F)F)cc3)ccc2O1	0.6	0.9	0.1
Nc1nc(Cl)nc2c1ncn2C1OC(CO)C(O)C1O (centres undefined)	·	7.4	·
COc1ccc2c3c(n(C)c2c1)[C@H](CO)N(C)CC31CN(C(=O)CN2CCOCC2)C1	0.3	-0.7	0.0
CCN1CCN(S(=O)(=O)c2ccc(C(=O)Nc3sc4c(c3C(N)=O)CCN(CC)C4)cc2)CC1	53.8*	1.7	0.0
O=C(Nc1ccc(F)cc1)C1CCN(C(=O)c2ccc(F)cc2)CC1	0.4	13.7*	5.3
COc1cccc2c1C(=O)c1c(O)c3c(c(O)c1C2=O)C[C@@](O)(C(=O)CO)C[C@@H]3OC1CC(N)C(O)C(C)O1 (some centres undefined)	2.0	13.8*	?
COc1ccc(C(=O)Nc2cnc(NC(=O)c3cccs3)cc2C)cc1	0.4	-1.2	33.3*
COc1ccc(OCCNC(=O)C(Cc2c[nH]c3ccccc23)NC(C)=O)cc1 (centres undefined)	0.5	1.5	·
C[C@@H]1CN([C@H](C)CO)C(=O)CCCn2cc(nn2)CO[C@H]1CN(C)Cc1ccc(Oc2ccccc2)cc1	0.1	0.5	0.3
O=C(c1cn(-c2ccccc2)nc1-c1ccccc1)N1CCN(c2ccccn2)CC1	0.2	-0.9	·
COC(=O)c1cc2c(=O)c3ccccc3oc2nc1C	0.1	-1.7	·
COc1cc(OC)cc(C(=O)N[C@H](C(=O)OCC(=O)Nc2ccc(C(C)C)cc2)C(C)C)c1	-0.1	-2.6	63.6*
